Reference: ChEMBL document CHEMBL1154198, “Chemical genetics of Plasmodium falciparum” (Nature, 2010)

Tests used:
[1] = ST_JUDE: Cytotoxicity using luciferase to measure ATP as an indicator of the viability of human epithelial embryonic kidney cells (HEK293); assay type: toxicity, cell-based
[2] = ST_JUDE: Cytotoxicity using luciferase to measure ATP as an indicator of the viability of human Burkitt''s lymphoma lymphoblast cells (Raji); assay type: toxicity, cell-based
Plasmodium falciparum [3] = assay: ST_JUDE: Cytotoxicity against Plasmodium falciparum V1/S; assay type: functional, organism-based
[4] = ST_JUDE: Cytotoxicity using luciferase to measure ATP as an indicator of the viability of human foreskin fibroblast cells (BJ); assay type: toxicity, cell-based
Plasmodium falciparum [5] = assay: ST_JUDE: Cytotoxicity against Plasmodium falciparum Dd2; assay type: functional, organism-based
Plasmodium falciparum [6] = assay: ST_JUDE: Cytotoxicity against Plasmodium falciparum D10 transfected with yeast DHOD; assay type: functional, organism-based
Plasmodium falciparum [7] = assay: ST_JUDE: Plasmodium falciparum 3D7 EC50 (uM) as measured by SYBR green dye; assay type: functional, organism-based
Plasmodium falciparum [8] = assay: ST_JUDE: Cytotoxicity against Plasmodium falciparum SB-A6; assay type: functional, organism-based
Plasmodium falciparum [9] = assay: ST_JUDE: Cytotoxicity against Plasmodium falciparum K1; assay type: functional, organism-based
Summary of the method: (§1)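 Asexual P. falciparum grown in human erythrocytes, exposed to compounds for 72 h, and growth read as the DNA quantity in treated versus control cultures. Dose-response run at 12 concentrations from 10 μM to 5 nM.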

Plasmodium falciparum [10] = assay: ST_JUDE: Plasmodium falciparum K1 EC50 (uM) as measured by SYBR green dye; assay type: functional, organism-based
Leishmania major = assay: ST_JUDE: Cytotoxicity using Alamar Blue to measure viability of Leishmania major; assay type: functional, organism-based
Summary of the method: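 L. major promastigotes; drug susceptibility read with Alamar Blue.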

Plasmodium falciparum [11] = assay: ST_JUDE: Cytotoxicity against Plasmodium falciparum 3D7; assay type: functional, organism-based; summary of the method: as §1
Plasmodium falciparum [12] = assay: ST_JUDE: Cytotoxicity against Plasmodium falciparum W2; assay type: functional, organism-based
Trypanosoma brucei = assay: ST_JUDE: Cytotoxicity using luciferase to measure ATP as an indicator of the viability of Trypanosoma brucei; assay type: functional, organism-based
[13] = ST_JUDE: Cytotoxicity using luciferase to measure ATP as an indicator of the viability of human epithelial hepatocellular carcinoma cells (HepG2); assay type: toxicity, cell-based
Toxoplasma gondii = assay: ST_JUDE: Growth inhibition of to Toxoplasma gondii, in human U-2OS cells, as measured by luciferase.; assay type: functional, organism-based; conditions: RH, U2OS
Summary of the method: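 T. gondii parasites engineered to express luciferase; drug sensitivity read by luminescence.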

Row | SMILES | EC50 [1] | EC50 [2] | EC50 (Plasmodium falciparum [3]) | EC50 [4] | EC50 (Plasmodium falciparum [5]) | EC50 (Plasmodium falciparum [6]) | EC50 (Plasmodium falciparum [7]) | EC50 (Plasmodium falciparum [8]) | EC50 (Plasmodium falciparum [9]) | EC50 (Plasmodium falciparum [10]) | EC50 (Leishmania major) | EC50 (Plasmodium falciparum [11]) | EC50 (Plasmodium falciparum [12]) | EC50 (Trypanosoma brucei) | EC50 [13] | EC50 (Toxoplasma gondii)
1 | CCCCOc1ccc(N(C(C)=O)C2=C(N3CCCCC3)C(=O)c3ccccc3C2=O)cc1 | > 28500 nM | 6970 nM | 120 nM | > 28500 nM | 382 nM | 62 nM | 722 nM | 104 nM | 147 nM | 489 nM | > 12200 nM | 167 nM | 483 nM | 4910 nM | 13700 nM | > 15600 nM
2 | Cc1cc(C)nc(/N=C(\N)Nc2ccccc2O)n1 | > 34200 nM | > 34200 nM | 978 nM | > 34200 nM | 908 nM | 2880 nM | 594 nM | 2180 nM | 560 nM | 497 nM | > 14600 nM | 1430 nM | 5710 nM | > 32800 nM | > 34200 nM | > 18700 nM
3 | CCOc1ccc(NC(=O)C2c3ccccc3C(=O)N(CC(C)C)C2c2cccs2)cc1 (centres undefined) | > 42800 nM | > 42800 nM | 503 nM | > 42800 nM | 362 nM | 368 nM | 133 nM | 353 nM | 294 nM | 147 nM | > 18300 nM | 258 nM | 134 nM | 6890 nM | > 42800 nM | > 23500 nM
4 | CCCCn1c(=N)n(CC(O)c2ccc(Br)cc2)c2ccccc21 (centres undefined) | > 43400 nM | 32900 nM | 1110 nM | > 43400 nM | 869 nM | 5620 nM | 1040 nM | 2620 nM | 1360 nM | 390 nM | > 18600 nM | 2000 nM | 638 nM | 6220 nM | 18900 nM | > 23800 nM
5 | COc1ccc2c(c1)N(C)/C(=C/c1cccc[n+]1C)S2 | > 15700 nM | 6520 nM | 1500 nM | > 15700 nM | 472 nM | 2460 nM | 186 nM | 1260 nM | 386 nM | 152 nM | 8.8 nM | 440 nM | > 4040 nM | 643 nM | > 15700 nM | > 8630 nM
6 | Cc1cc(Nc2ccc(Br)c(C)c2)n2nc(C)nc2n1 | > 37800 nM | > 37800 nM | 296 nM | > 37800 nM | 204 nM | > 9710 nM | 167 nM | > 9710 nM | 298 nM | 161 nM | > 16200 nM | 214 nM | 120 nM | > 36200 nM | > 37800 nM | > 20700 nM
7 | CCCO/C(O)=C1\C(C)=NC2=C(C(=O)CC(c3ccc(OC)cc3)C2)C1c1ccccc1F (centres undefined) | > 44600 nM | > 44600 nM | 375 nM | > 44600 nM | 636 nM | 419 nM | 549 nM | 243 nM | 281 nM | 439 nM | > 19100 nM | 495 nM | 83.9 nM | 9660 nM | > 44600 nM | > 24400 nM
8 | CO/C(O)=C1\C(C)=NC2=C(C(=O)CC(c3ccc(OC)c(OC)c3)C2)C1c1ccc(F)cc1 (centres undefined) | > 46300 nM | > 46300 nM | 409 nM | > 46300 nM | 456 nM | 182 nM | 122 nM | 178 nM | 272 nM | 108 nM | > 19800 nM | 236 nM | 208 nM | 25200 nM | > 46300 nM | > 25300 nM
9 | CCOc1ccccc1N1CCN(Cc2cc(Br)cc(OC)c2O)CC1 | > 36800 nM | > 36800 nM | 643 nM | > 36800 nM | 1170 nM | 2420 nM | 1210 nM | 1140 nM | 478 nM | 1110 nM | > 15700 nM | 1510 nM | 2930 nM | > 35300 nM | > 36800 nM | > 20100 nM
